Results collected from several papers.
Compare with care: the assays were run in different laboratories.
Cell line: MDA-MB-435
Effect on: cell growth or viability

Compound	assay	conditions	quantity	value
COc1ccc(C(=O)/C=C/c2cccc(Br)c2)cc1S(N)(=O)=O	SRB	10 µM	inhibition	106%
CCOC(=O)c1[nH]c(Br)c(-c2ccc(Cl)c(Cl)c2)c1Br	SRB	–	IC50	806 nM
COc1ccc(C(=O)/C=C/c2c(F)cccc2Cl)cc1S(N)(=O)=O	SRB	10 µM	inhibition	93%
COc1ccc(N(C)c2ncnc3c2CCC3)cc1	SRB	–	IC50	50.4 nM
COc1ccccc1/C=C/C(=O)c1ccc(OC)c(S(N)(=O)=O)c1	SRB	10 µM	inhibition	73%
CCOC(=O)c1[nH]c(Br)c(-c2ccc(OC(F)(F)F)cc2)c1Br	SRB	–	IC50	1700 nM
COc1ccc(C(=O)/C=C/c2cccc3ccccc23)cc1S(N)(=O)=O	SRB	10 µM	inhibition	95%
CCOC(=O)c1[nH]c(Br)c(-c2ccc3c(c2)OCO3)c1Br	SRB	–	IC50	1800 nM
CC(C)C[C@H](NC(=O)[C@H](Cc1ccccc1)NC(=O)c1cnccn1)B(O)O	ATP luminescence	–	IC50	8 nM
CCOC(=O)c1[nH]c(Br)c(-c2cccc(OC)c2)c1Br	SRB	–	IC50	633 nM
COc1cccc(Oc2ccccc2NC(=O)CNC(=O)c2cccc3ccccc23)c1	SRB	48 h	GI50	70.8 nM
O=C1NCCc2[nH]c(-c3ccncc3)cc21	–	–	IC50	> 10000 nM
COc1cc(-c2ccc(-c3ccc(C(=N)N)nc3)s2)cc(OC)c1OC	SRB	–	GI50	1620 nM
